Our source for the Uterine weight, RBA and inhibition values is ChEMBL document CHEMBL1122978, “Structure-activity relationship of estrogens: receptor affinity and estrogen antagonist activity of certain (E)- and (Z)-1,2,3-triaryl-2-propen-1-ones” (J Med Chem, 1985).

By inhibition is commonly meant the change of the read-out against control, counted positive when it falls. Low values mean a response near the control, high ones a response far below the control.

The target in test [1] is T1, Estrogen receptor (Mus musculus) (UniProt O08537+P19785).
Test [2] addresses T1, Estrogen receptor (Mus musculus). Description: In vivo anti-uterotrophic activity in mice following 1 ug estradiol i.p. The class given is functional, organism-based. Conditions: in the assay text read “s.c.” for “i.p.”. The gist of the method:
(§1)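 Antiuterotrophic test in immature female Swiss mice, 21-23 days old, 8-12 g. Each animal received 100 μg compound s.c. in propylene glycol-0.9% saline (1:1) daily for 3 days, with 1 μg E2 given at a separate site. Controls got E2 plus vehicle. Uterine weights were taken 24 h after the last dose. Activity computed as 100 × (W_ET − W_C)/(W_E − W_C).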

For test [3], the system named is Estrogen receptor (Mus musculus). In words: Relative binding affinity calculated as the ratio of molar concentration of E2 and the triarylpropenones (TAP's) required to decrease [3H]E2 binding by 50%.
In test [4] the target is T1, Estrogen receptor (Mus musculus). Description: Percentage inhibition of uterotrophic effects of estradiol in vivo following 100 ug i.p. In kind it is functional, organism-based. The settings on record: in the assay text read “s.c.” for “i.p.”. The gist of the method:
as §1

Test [5] addresses T2, Estrogen receptor (Rattus norvegicus) (UniProt P06211+Q62986). Description: Uterotrophic activity as uterine weight gain without E2 in rats. In kind it is functional, tissue-based. The settings on record: Uterus. The essentials: (§2)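 Immature female Charles Foster rats, 21-23 days old, 25-40 g, were dosed s.c. at 0.5-1000 μg/rat in propylene glycol-0.9% saline (1:1) for 3 consecutive days. Rats were given the compound either alone or with 1 μg E2 at another site. Uterine weight was measured 24 h after the last injection and reported as mean ± SD of at least six animals.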

The target of test [6] is T2, Estrogen receptor (Rattus norvegicus). In words: Uterotrophic activity as uterine weight gain in rats with concomitant E2 treatment. In kind it is functional, tissue-based. Conditions: Uterus. The gist of the method:
as §2

Test [7] deals with T1, Estrogen receptor (Mus musculus). In words: Uterotrophic activity as uterine weight gain in immature mice without E2 (number of animals). Conditions: Uterus. The class given is functional, tissue-based. The gist of the method:
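Uterotrophic test in immature female Swiss mice, 21-23 days old, 8-12 g. Dosing was 100 μg/animal s.c. in propylene glycol-0.9% saline (1:1) on three consecutive days, and controls got vehicle alone. Uteri were weighed at autopsy 24 h after the last injection. Group sizes are given per compound.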

Where “and” joins values, the source holds several entries; their conditions need not be identical. Identical values can stand only once.

T1 sequence (O08537 whole entry, looked up): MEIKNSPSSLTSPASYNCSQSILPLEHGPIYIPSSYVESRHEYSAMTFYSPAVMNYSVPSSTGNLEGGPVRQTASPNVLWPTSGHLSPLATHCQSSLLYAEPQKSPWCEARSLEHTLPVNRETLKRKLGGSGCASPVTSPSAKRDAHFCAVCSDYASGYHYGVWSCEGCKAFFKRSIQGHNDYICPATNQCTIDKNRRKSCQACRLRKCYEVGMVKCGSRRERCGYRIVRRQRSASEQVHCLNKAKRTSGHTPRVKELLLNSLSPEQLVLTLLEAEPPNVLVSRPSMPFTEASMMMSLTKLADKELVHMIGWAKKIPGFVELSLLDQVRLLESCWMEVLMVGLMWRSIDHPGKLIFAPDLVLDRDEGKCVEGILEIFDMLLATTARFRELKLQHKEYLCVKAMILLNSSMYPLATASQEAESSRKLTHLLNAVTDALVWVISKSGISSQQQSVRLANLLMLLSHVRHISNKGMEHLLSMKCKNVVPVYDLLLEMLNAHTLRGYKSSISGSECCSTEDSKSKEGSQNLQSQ
T1 sequence (P19785 whole entry, looked up): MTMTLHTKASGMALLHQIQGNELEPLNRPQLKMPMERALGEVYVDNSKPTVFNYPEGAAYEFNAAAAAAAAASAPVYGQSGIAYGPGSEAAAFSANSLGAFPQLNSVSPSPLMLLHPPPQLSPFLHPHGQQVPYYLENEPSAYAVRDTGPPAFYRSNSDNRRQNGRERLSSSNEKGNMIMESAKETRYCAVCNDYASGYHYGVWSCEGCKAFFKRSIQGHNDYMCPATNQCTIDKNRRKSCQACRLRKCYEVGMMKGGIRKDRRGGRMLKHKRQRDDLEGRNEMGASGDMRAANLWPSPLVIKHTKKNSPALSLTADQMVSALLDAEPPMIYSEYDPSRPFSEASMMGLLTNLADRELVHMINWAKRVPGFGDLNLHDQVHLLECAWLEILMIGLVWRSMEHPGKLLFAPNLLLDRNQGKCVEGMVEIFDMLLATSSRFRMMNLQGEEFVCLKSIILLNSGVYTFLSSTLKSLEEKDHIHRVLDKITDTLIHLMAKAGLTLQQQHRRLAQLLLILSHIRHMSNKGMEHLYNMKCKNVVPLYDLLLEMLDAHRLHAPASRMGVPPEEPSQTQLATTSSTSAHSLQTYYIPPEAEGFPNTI

For the compound `CC(=O)Oc1ccc(/C(=C/c2ccccc2)C(=O)c2ccccc2)cc1`, the Uterine weight in test [1] was 4.5 mg; in test [2] it was 17.8 mg. The RBA in test [3] was 0.24. Moreover, the inhibition in test [4] is 39%.
For `O=C(/C(=C\c1ccccc1)c1ccc(O)cc1)c1ccc(O)cc1` the same measures were 4.1 mg, 14.7 mg, 4.75 and 55%.
`O=C(/C(=C/c1ccc(O)cc1)c1ccc(O)cc1)c1ccccc1`: the Uterine weight is 5.5 mg in test [1] and 16.9 mg in test [2]. In addition, in test [3], the RBA was 0.57. Also, in test [4], the inhibition was 44%.
For `CC(=O)Oc1ccc(/C(=C\c2ccccc2)C(=O)c2ccccc2)cc1` the same measures were 4.2 mg, 21.5 mg, 0.28 and 20%.
For `O=C(/C(=C/c1ccccc1)c1ccccc1)c1ccccc1` the same measures were 4.4 mg, 15.4 mg, 0.012 and 51%.
As for `COc1ccc(C(=O)/C(=C\c2ccccc2)c2ccccc2)cc1`, the figures for the Uterine weight in test [1] and in test [2] were 4.8 mg and 16 mg, respectively. Also, the RBA in test [3] is under 0.001. The same compound gave an inhibition in test [4] of 48%.
Take `O=C(/C(=C/c1ccccc1)c1ccccc1)c1ccc(OCCN2CCCC2)cc1`: the RBA in test [3] is 0.025.
For the compound `O=C(/C(=C/c1ccc(O)cc1)c1ccc(O)cc1)c1ccc(O)cc1`, the Uterine weight was 4.4 mg and 12 mg in test [1]; 20.5 mg [middle of 5 runs] in test [5]; 53.6 mg [middle of 5 runs] in test [6]. For the same compound, the RBA in test [3] was 0.55. The inhibition in test [4] was determined as 69%.
Turning to `COc1ccc(/C(=C/c2ccccc2)C(=O)c2ccccc2)cc1`, the Uterine weight in test [1] worked out at 3.5 mg; in test [2], 15.3 mg. Also, the RBA in test [3] is under 0.001. In test [4], the inhibition came to 52%.
With `O=C(/C(=C/c1ccccc1)c1ccccc1)c1ccc(O)cc1`, the results for the Uterine weight in test [7] and in test [2] were 9.7 mg and 18.5 mg, respectively. For the same compound, the RBA in test [3] was 2.02. Further, the inhibition in test [4] was 36%.
For `COc1ccc(C(=O)/C(=C/c2ccccc2)c2ccccc2)cc1`, the values for the Uterine weight in test [1] and in test [2] were 5 mg and 20.2 mg, respectively. Also, the RBA in test [3] was under 0.001. The same compound came in with an inhibition in test [4] of 27%.
For `O=C(/C(=C/c1ccccc1)c1ccc(O)cc1)c1ccc(O)cc1` the same measures were 6.8 mg, 21.9 mg, 0.37 and 18%.
In the same order, the values of `O=C(/C(=C\c1ccccc1)c1ccccc1)c1ccc(O)cc1` are 3.2 mg, 13.6 mg, under 0.001 and 60%.
For `O=C(/C(=C/c1ccc(O)cc1)c1ccccc1)c1ccccc1` the same measures were 5 mg, 14 mg, 0.22 and 58%.
As for `CC(=O)Oc1ccc(/C=C(/C(=O)c2ccccc2)c2ccccc2)cc1`, the results for the Uterine weight in test [1] and in test [2] were 5.9 mg and 17.3 mg, respectively. In addition, in test [3], the RBA was 0.42. This compound had an inhibition in test [4] of 42%.
In the case of `O=C(/C(=C\c1ccc(O)cc1)c1ccc(O)cc1)c1ccccc1`, the Uterine weight in test [1] was 5.6 mg; in test [2], 16.5 mg. In addition, the RBA in test [3] was 0.48. The compound also displayed an inhibition in test [4] of 47%.
For `O=C(/C(=C/c1ccccc1)c1ccc(O)cc1)c1ccccc1` the same measures were 2.9 mg, 18.4 mg, 0.28 and 36%.
As for `COc1ccc(/C(=C\c2ccccc2)C(=O)c2ccccc2)cc1`, the Uterine weight in test [1] came to 4.7 mg; in test [2], 18.5 mg. Besides, in test [3], the RBA is 0.02. The compound also returned an inhibition in test [4] of 36%.
`O=C(/C(=C\c1ccccc1)c1ccccc1)c1ccc(OCCN2CCCC2)cc1`: the RBA in test [3] was 0.002.
On to `CC(=O)Oc1ccc(/C=C(/C(=O)c2ccc(OC(C)=O)cc2)c2ccccc2)cc1`, for which the Uterine weight in test [1] and in test [2] was 14 mg in each case. For the same compound, the RBA in test [3] is 1.02. For the same compound, the inhibition in test [4] worked out at 58%.
For the compound `O=C(/C(=C\c1ccccc1)c1ccccc1)c1ccccc1`, the Uterine weight was found to be 3 mg in test [1] and 15.3 mg in test [2]. In addition, the RBA in test [3] was under 0.001. Moreover, in test [4], the inhibition turned out to be 51%.
Turning to `COc1ccc(/C=C(/C(=O)c2ccccc2)c2ccccc2)cc1`, the Uterine weight in test [1] stood at 4.3 mg; in test [2] it was 17.3 mg. In test [3], the RBA is 0.09. In addition, in test [4], the inhibition was 42%.
For `O=C(/C(=C\c1ccc(O)cc1)c1ccccc1)c1ccc(O)cc1` the same measures were 3.4 mg, 22.3 mg, 0.4 and 16%.
For the compound `COc1ccc(/C=C(\C(=O)c2ccccc2)c2ccccc2)cc1`, the Uterine weight stood at 4.6 mg in test [1] and 15.3 mg in test [2]. Besides, the RBA in test [3] is under 0.001. This compound also displayed an inhibition in test [4] of 52%.
